Assay results from ChEMBL document CHEMBL4371064, “Erythrofordins D and E, two new cassaine-type diterpenes from Erythrophleum suaveolens” (2019).

Assays:
Type in all cases: functional
[1] = tested on: NCI-H23; assay: Growth inhibition of human NCI-H23 cells incubated for 48 hrs by sulforhodamine B assay; settings: NCI-H23, 48 h
Procedure, shortened: (§1)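 Run in the NCI-60 human tumour cell line panel with dose-response testing. GI50 was determined for each cell line from its dose-response data.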

[2] = tested on: PC-3; assay: Growth inhibition of human PC3 cells incubated for 48 hrs by sulforhodamine B assay; settings: PC-3, 48 h; procedure, shortened: as §1
[3] = tested on: NCI/ADR-RES; assay: Growth inhibition of human NCI/ADR-RES cells incubated for 48 hrs by sulforhodamine B assay; procedure, shortened: as §1
[4] = tested on: DU-145; assay: Growth inhibition of human DU145 cells incubated for 48 hrs by sulforhodamine B assay; settings: DU-145, 48 h; procedure, shortened: as §1
[5] = tested on: UO-31; assay: Growth inhibition of human UO31 cells incubated for 48 hrs by sulforhodamine B assay; settings: UO-31, 48 h
Procedure, shortened: (§2)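 Tested in the NCI 60-human-tumour-cell-line screen using the five-dose format. GI₅₀ was derived from each cell line's dose-response. TGI and LC₅₀ were derived from the same dose-response data.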

[6] = tested on: SF-268; assay: Growth inhibition of human SF268 cells incubated for 48 hrs by sulforhodamine B assay; settings: SF-268, 48 h; procedure, shortened: as §1
[7] = tested on: A549; assay: Growth inhibition of human A549/ATCC cells incubated for 48 hrs by sulforhodamine B assay; settings: A549, 48 h; procedure, shortened: as §1
[8] = tested on: OVCAR-5; assay: Growth inhibition of human OVCAR5 cells incubated for 48 hrs by sulforhodamine B assay; settings: OVCAR-5, 48 h; procedure, shortened: as §1
[9] = tested on: HCC 2998; assay: Growth inhibition of human HCC2998 cells incubated for 48 hrs by sulforhodamine B assay; settings: HCC 2998, 48 h; procedure, shortened: as §1
[10] = tested on: EKVX; assay: Growth inhibition of human EKVX cells incubated for 48 hrs by sulforhodamine B assay; procedure, shortened: as §1
[11] = tested on: U-251; assay: Growth inhibition of human U251 cells incubated for 48 hrs by sulforhodamine B assay; settings: U-251, 48 h; procedure, shortened: as §2
[12] = tested on: T47D; assay: Growth inhibition of human T47D cells incubated for 48 hrs by sulforhodamine B assay; procedure, shortened: as §2
[13] = tested on: RPMI-8226; assay: Growth inhibition of human RPMI8226 cells incubated for 48 hrs by sulforhodamine B assay; settings: RPMI-8226, 48 h; procedure, shortened: as §1
[14] = tested on: HL-60(TB); assay: Growth inhibition of human HL-60(TB) cells incubated for 48 hrs by sulforhodamine B assay; settings: HL-60, 48 h
Procedure, shortened: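 Run within the NCI-60 human tumour cell line panel as a dose-response screen. For each cell line the readouts are GI50, TGI and LC50. Per-line log values also feed a mean-graph analysis, in which the arithmetic mean of the log values across all lines is subtracted from each line's log value.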

[15] = tested on: MCF7; assay: Growth inhibition of human MCF7 cells incubated for 48 hrs by sulforhodamine B assay; settings: MCF7, 48 h; procedure, shortened: as §1
[16] = tested on: KM12; assay: Growth inhibition of human KM12 cells incubated for 48 hrs by sulforhodamine B assay; settings: KM12, 48 h; procedure, shortened: as §1
[17] = tested on: MDA-MB-435; assay: Growth inhibition of human MDA-MB-435 cells incubated for 48 hrs by sulforhodamine B assay; settings: MDA-MB-435, 48 h; procedure, shortened: as §1
[18] = tested on: M14; assay: Growth inhibition of human M14 cells incubated for 48 hrs by sulforhodamine B assay; settings: M14, 48 h; procedure, shortened: as §1
[19] = tested on: RXF 393; assay: Growth inhibition of human RXF393 cells incubated for 48 hrs by sulforhodamine B assay; settings: RXF 393, 48 h; procedure, shortened: as §1
[20] = tested on: HOP-62; assay: Growth inhibition of human HOP62 cells incubated for 48 hrs by sulforhodamine B assay; settings: HOP-62, 48 h; procedure, shortened: as §1
[21] = tested on: CAKI-1; assay: Growth inhibition of human Caki1 cells incubated for 48 hrs by sulforhodamine B assay; settings: CAKI-1, 48 h; procedure, shortened: as §1
[22] = tested on: NCI-H522; assay: Growth inhibition of human NCI-H522 cells incubated for 48 hrs by sulforhodamine B assay; settings: NCI-H522, 48 h; procedure, shortened: as §1
[23] = tested on: SK-MEL-28; assay: Growth inhibition of human SK-MEL-28 cells incubated for 48 hrs by sulforhodamine B assay; settings: SK-MEL-28, 48 h; procedure, shortened: as §1
[24] = tested on: NCI-H460; assay: Growth inhibition of human NCI-H460 cells incubated for 48 hrs by sulforhodamine B assay; settings: NCI-H460, 48 h; procedure, shortened: as §1
[25] = tested on: K562; assay: Growth inhibition of human K562 cells incubated for 48 hrs by sulforhodamine B assay; settings: K562, 48 h; procedure, shortened: as §1
[26] = tested on: OVCAR-8; assay: Growth inhibition of human OVCAR8 cells incubated for 48 hrs by sulforhodamine B assay; settings: OVCAR-8, 48 h; procedure, shortened: as §1
[27] = tested on: NCI-H322M; assay: Growth inhibition of human NCI-H322M cells incubated for 48 hrs by sulforhodamine B assay; procedure, shortened: as §1
[28] = tested on: MOLT-4; assay: Growth inhibition of human MOLT4 cells incubated for 48 hrs by sulforhodamine B assay; settings: MOLT-4, 48 h; procedure, shortened: as §1
[29] = tested on: SF-295; assay: Growth inhibition of human SF295 cells incubated for 48 hrs by sulforhodamine B assay; settings: SF-295, 48 h; procedure, shortened: as §1
[30] = read-out: pLC50 (the source's name) (converted)

Compound: COC(=O)/C=C1\CC[C@H]2[C@@H](CC(=O)[C@H]3C(C)(C)C(=O)CC[C@]23C)[C@H]1C
- GI50 [1]: 661 nM
- LC50 [1]: > 34700 nM
- TGI ([1]; read-out: pTGI (converted)): 1780 nM
- GI50 [2]: 933 nM
- CC50 [2, 30]: > 34700 nM
- TGI ([2]; read-out: pTGI (converted)): 2750 nM
- GI50 [3]: 741 nM
- CC50 [3, 30]: > 34700 nM
- TGI ([3]; read-out: pTGI (converted)): 1910 nM
- GI50 [4]: 575 nM
- LC50 (concentration killing 50% of cells) [4]: 1950 nM
- TGI ([4]; read-out: pTGI (converted)): 1050 nM
- GI50 [5]: 550 nM
- LC50 [5]: 2240 nM
- TGI ([5]; read-out: pTGI (converted)): 1100 nM
- GI50 [6]: 331 nM
- LC50 [6]: 1910 nM
- TGI ([6]; read-out: pTGI (converted)): 813 nM
- GI50 [7]: 427 nM
- LC50 [7]: 1820 nM
- TGI ([7]; read-out: pTGI (converted)): 891 nM
- GI50 [8]: 776 nM
- LC50 [8]: 21400 nM
- TGI ([8]; read-out: pTGI (converted)): 2340 nM
- GI50 [9]: 1450 nM
- LC50 [9]: > 34700 nM
- TGI ([9]; read-out: pTGI (converted)): 8130 nM
- GI50 [10]: 407 nM
- LC50 [10]: 1910 nM
- TGI ([10]; read-out: pTGI (converted)): 871 nM
- GI50 [11]: 646 nM
- LC50 [11]: 2630 nM
- TGI ([11]; read-out: pTGI (converted)): 1320 nM
- GI50 [12]: 1000 nM
- LC50 [12]: > 34700 nM
- TGI ([12]; read-out: pTGI (converted)): 2950 nM
- GI50 [13]: 1290 nM
- LC50 [13]: > 34700 nM
- TGI ([13]; read-out: pTGI (converted)): 22400 nM
- GI50 [14]: 977 nM
- LC50 [14]: > 34700 nM
- TGI ([14]; read-out: pTGI (converted)): 2750 nM
- GI50 [15]: 955 nM
- CC50 [15, 30]: > 34700 nM
- TGI ([15]; read-out: pTGI): > 34700 nM
- GI50 [16]: 1230 nM
- LC50 (concentration killing 50% of cells) [16]: 24000 nM
- TGI ([16]; read-out: pTGI): 5250 nM
- GI50 [17]: 1070 nM
- LC50 [17]: 20400 nM
- TGI ([17]; read-out: pTGI (converted)): 3800 nM
- GI50 [18]: 1150 nM
- LC50 [18]: 20000 nM
- TGI ([18]; read-out: pTGI (converted)): 4270 nM
- GI50 [19]: 776 nM
- CC50 [19, 30]: > 34700 nM
- TGI ([19]; read-out: pTGI (converted)): 2570 nM
- GI50 [20]: 550 nM
- CC50 [20, 30]: 2630 nM
- TGI ([20]; read-out: pTGI (converted)): 1200 nM
- GI50 [21]: 661 nM
- LC50 [21]: 2950 nM
- TGI ([21]; read-out: pTGI (converted)): 1380 nM
- GI50 [22]: 166 nM
- LC50 [22]: > 34700 nM
- TGI ([22]; read-out: pTGI (converted)): 977 nM
- GI50 [23]: 1170 nM
- LC50 [23]: > 34700 nM
- TGI ([23]; read-out: pTGI (converted)): 5010 nM
- GI50 [24]: 170 nM
- LC50 [24]: 2140 nM
- TGI ([24]; read-out: pTGI (converted)): 661 nM
- GI50 [25]: 1150 nM
- LC50 [25]: > 34700 nM
- TGI ([25]; read-out: pTGI (converted)): 5370 nM
- GI50 [26]: 851 nM
- LC50 [26]: 11000 nM
- TGI ([26]; read-out: pTGI (converted)): 2290 nM
- GI50 [27]: 813 nM
- LC50 [27]: 27500 nM
- TGI ([27]; read-out: pTGI (converted)): 2510 nM
- GI50 [28]: 195 nM
- LC50 [28]: > 34700 nM
- TGI ([28]; read-out: pTGI (converted)): 1150 nM
- GI50 [29]: 741 nM
- LC50 [29]: 6030 nM
- TGI ([29]; read-out: pTGI (converted)): 1740 nM
